Measured values: ChEMBL document CHEMBL1133942, “Synthesis and bioactivities of novel pyridazine derivatives: inhibitors of interleukin-1 beta (IL-1beta) production” (Bioorg Med Chem Lett, 2001)
The source made the active and inactive calls. The rule behind the calls is not given here.

Experiments:
[1] = tested on: Mus musculus; experiment: Observation of behavior in mice following 30 mg/kg i.p. administration; No significant change.; assay type: functional, organism-based; design: dose 30 mg/kg
[2] = tested on: HL-60; experiment: Inhibitory concentration against interleukin-1 beta production in HL-60 cells stimulated with lipopolysaccharide (LPS).; assay type: functional, cell-based; conditions: Homo sapiens
In short: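 IC50 obtained by comparing IL-1β yield with an untreated control to which no test compound was added.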

[3] = tested on: Mus musculus; experiment: Observation of behavior in mice after ip administration at the dose of 30 mg/kg; Weak sedation; assay type: functional, organism-based; design: dose 30 mg/kg
[4] = tested on: Mus musculus; experiment: Observation of behavior in mice after ip administration at the dose of 30 mg/kg; Depression of spontaneous locomotor activity; assay type: functional, organism-based; design: dose 30 mg/kg
[5] = tested on: Mus musculus; experiment: Observation of behavior in mice after ip administration at the dose of 30 mg/kg; symptoms were tremor, dyspnea, difficulty in walking and death; assay type: functional, organism-based; design: dose 30 mg/kg
[6] = species: Mus musculus; experiment: Number of dead mice/total number of mice used; 6/8; assay type: ADME, organism-based; conditions: in vivo

SMILES	IC50 [2] [nM]	Symptoms [1]	also measured
COc1ccc(-c2cc(Oc3cccc([N+](=O)[O-])c3)nnc2-c2ccc(OC)cc2)cc1	2360	No significant change	
COc1ccc(-c2cc(Nc3ccc(F)cc3F)nnc2-c2ccc(OC)cc2)cc1	1920	No significant change	
COc1ccc(-c2cc(Oc3cc(F)cc(F)c3)nnc2-c2ccc(OC)cc2)cc1	1380	No significant change	
COc1ccc(-c2cc(Oc3ccccc3C#N)nnc2-c2ccc(OC)cc2)cc1	150	No significant change	
COc1ccc(Oc2cc(-c3ccc(OC)cc3)c(-c3ccc(OC)cc3)nn2)cc1	450		
COc1ccc(-c2cc(Oc3ccc(F)c(F)c3)nnc2-c2ccc(OC)cc2)cc1	460		
COc1ccc(-c2cc(Oc3ccc([N+](=O)[O-])cc3)nnc2-c2ccc(OC)cc2)cc1	630	No significant change	
CCCN(c1cc(-c2ccc(OC)cc2)c(-c2ccc(OC)cc2)nn1)c1ccc(F)cc1F	3160	No significant change	
COc1ccc(-c2cc(Oc3cccc(C#N)c3)nnc2-c2ccc(OC)cc2)cc1	160		
COc1ccc(-c2cc(Oc3ccccc3)nnc2-c2ccc(OC)cc2)cc1	100	No significant change	
COc1ccc(-c2cc(Oc3cc(F)ccc3F)nnc2-c2ccc(OC)cc2)cc1	180		
COc1ccc(-c2cc(Oc3c(F)c(F)cc(F)c3F)nnc2-c2ccc(OC)cc2)cc1	190	No significant change	
COc1ccc(-c2cc(NCc3ccccc3)nnc2-c2ccc(OC)cc2)cc1	> 100000		
COc1ccc(-c2cc(Oc3c(F)cccc3F)nnc2-c2ccc(OC)cc2)cc1	350	No significant change	
COc1ccc(-c2cc(Oc3ccc(C#N)cc3)nnc2-c2ccc(OC)cc2)cc1	> 100000	No significant change	
COc1ccc(-c2cnc(C#N)nc2-c2ccc(OC)cc2)cc1	2880	No significant change	
COc1ccc(-c2cc(Sc3cc(Cl)c(Cl)c(Cl)c3)nnc2-c2ccc(OC)cc2)cc1	200	No significant change	
COc1ccc(-c2cc(Oc3ccncc3)nnc2-c2ccc(OC)cc2)cc1	1240	No significant change	
COc1ccc(-c2cc(C#N)nnc2-c2ccc(OC)cc2)cc1	90		Symptoms [5]: Tremor, dyspnea, difficulty in walking and death; Activity [6]: 6

Second part, led by results:

IC50 [2] [nM]	SMILES	Symptoms [1]	also measured
6600	COc1ccc(-c2ncc(C#N)nc2-c2ccc(OC)cc2)cc1		Symptoms [3]: Weak sedation
> 100000	COc1ccc(-c2cc(Nc3cc(OC)c(OC)c(OC)c3)nnc2-c2ccc(OC)cc2)cc1	No significant change	
760	C[C@]12C=CC(=O)C=C1CCC1[C@@H]2[C@@H](O)C[C@@]2(C)[C@H]1CC[C@]2(O)C(=O)CO (single isomer, unassigned) [PREDNISOLONE]	inactive	
2810	COc1ccc(-c2cc(-c3ccccc3)nnc2-c2ccc(OC)cc2)cc1	No significant change	
2540	COc1ccc(-c2cc(Oc3ccc(Cl)cc3Cl)nnc2-c2ccc(OC)cc2)cc1	No significant change	
120	COc1ccc(-c2cc(Oc3cccc(F)c3F)nnc2-c2ccc(OC)cc2)cc1	No significant change	
20500	COc1ccc(-c2cc(Sc3ccccc3)nnc2-c2ccc(OC)cc2)cc1	No significant change	
1870	COc1ccc(-c2cc(Sc3ccc(F)cc3F)nnc2-c2ccc(OC)cc2)cc1		Symptoms [3]: Weak sedation
2320	COc1ccc(-c2cc(Oc3ccc(F)cc3F)nnc2-c2ccc(OC)cc2)cc1		Symptoms [4]: Depression of spontaneous locomotor activity
40	COc1ccc(-c2cc(Oc3c(F)c(F)c(F)c(F)c3F)nnc2-c2ccc(OC)cc2)cc1		Symptoms [4]: Depression of spontaneous locomotor activity
